Assay results reported in ChEMBL document CHEMBL1154855 (Eur J Med Chem, 2010).

Assays:
[1] = tested on: Mammalian orthoreovirus 1; test: Antiviral activity against Reovirus 1 infected in african green monkey Vero cells assessed as protection from virus-induced cytopathogenicity after 6 to 7 days by MTT assay; assay type: functional, organism-based; conditions: Mammalian orthoreovirus 1, Vero
Human alphaherpesvirus 1 [2] = test: Antiviral activity against acyclovir-sensitive Herpes simplex virus 1 KOS infected in HEL cells assessed as protection from virus-induced cytopathogenicity after 2 to 3 days by MTT assay; assay type: functional, organism-based; conditions: Human alphaherpesvirus 1, KOS
Feline coronavirus = test: Antiviral activity against Feline coronavirus infected in cat CRFK cells assessed as protection from virus-induced cytopathogenicity by MTT assay; assay type: functional, organism-based; conditions: Alphacoronavirus 1, CRFK
MDCK [3] = test: Cytotoxicity against Influenza B virus infected MDCK cells by trypan blue exclusion method; assay type: cell-based, Canis lupus familiaris; conditions: dog
MDCK [4] = test: Cytotoxicity against Influenza A virus subtype H1N1 infected MDCK cells by trypan blue exclusion method; assay type: cell-based, Canis lupus familiaris; conditions: dog
MDCK [5] = test: Cytotoxicity against Influenza A virus subtype H3N2 infected MDCK cells by trypan blue exclusion method; assay type: cell-based, Canis lupus familiaris; conditions: dog
HeLa [6] = test: Cytotoxicity against VSV infected human HeLa cells by trypan blue exclusion method; assay type: cell-based; conditions: hela
How it was run: (§1)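 Uninfected confluent cultures were run in parallel with the infected cultures. Medium was replaced by 1 ml maintenance medium with serial compound concentrations; cell controls received no compound. Cultures were incubated at 37 °C. After 2 and 7 days, compound was withdrawn and viability was determined by trypan blue exclusion.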

Sindbis virus = test: Antiviral activity against Sindbis virus infected in african green monkey Vero cells assessed as protection from virus-induced cytopathogenicity after 2 to 3 days by MTT assay; assay type: functional, organism-based
[7] = tested on: Respiratory syncytial virus; test: Antiviral activity against Respiratory syncytial virus infected in human HeLa cells assessed as protection from virus-induced cytopathogenicity after 4 days by MTT assay; assay type: functional, organism-based; conditions: 96 h
[8] = Cytotoxicity against HIV1 3B-infected human MT4 cells by MTT assay; assay type: cell-based; conditions: MT4 cells infected with HIV-1 3B
How it was run: (§2)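 MT-4 cells (3 × 10^4 per well) were cultured in microdilution trays with various concentrations of compound, then incubated 5 days at 37 °C, and viable cell number was read by MTT.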

Human alphaherpesvirus 1 [9] = test: Antiviral activity against Herpes simplex virus 1 KOS infected in HEL cells assessed as protection from virus-induced cytopathogenicity after 2 to 3 days by MTT assay; assay type: functional, organism-based; conditions: Human alphaherpesvirus 1, KOS
Vero [10] = test: Cytotoxicity against PIV 3 infected african green monkey Vero cells by trypan blue exclusion method; assay type: cell-based; conditions: chlorocebus sabaeus, vero; how it was run: as §1
Human respirovirus 3 = test: Antiviral activity against PIV 3 infected in african green monkey Vero cells assessed as protection from virus-induced cytopathogenicity after 6 to 7 days by MTT assay; assay type: functional, organism-based; conditions: Human respirovirus 3, Vero
[11] = Cytotoxicity against Feline coronavirus infected cat CRFK cells by trypan blue exclusion method; assay type: cell-based, Felis catus; conditions: crfk; how it was run: as §1
[12] = tested on: Vesicular stomatitis virus; test: Antiviral activity against VSV infected in human HeLa cells assessed as protection from virus-induced cytopathogenicity after 1 to 2 days by MTT assay; assay type: functional, organism-based
Influenza B virus = test: Antiviral activity against Influenza B virus infected in MDCK cells assessed as protection from virus-induced cytopathogenicity after 6 to 7 days by MTT assay; assay type: functional, organism-based
HEL [13] = test: Cytotoxicity against Vaccinia virus infected HEL cells by trypan blue exclusion method; assay type: cell-based; conditions: human, hel; how it was run: as §1
[14] = tested on: Human immunodeficiency virus 1; test: Antiviral activity against HIV1 3B-infected in human MT4 cells assessed as protection from virus-induced cytopathogenicity after 5 days by MTT assay; assay type: functional, organism-based; conditions: Human immunodeficiency virus 1, 3B, MT4, 120 h
How it was run: (§3)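 MT-4 cells at 3 × 10^4 per well were infected with HIV (IIIB or ROD) at 50% cell culture infective doses. Graded compound concentrations were added immediately after infection. Plates were incubated for 5 days at 37 °C and viable cells were counted by MTT.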

Coxsackievirus B4 [15] = test: Antiviral activity against Human coxsackievirus B4 infected in human HeLa cells assessed as protection from virus-induced cytopathogenicity after 2 days by MTT assay; assay type: functional, organism-based; conditions: Enterovirus B, 48 h
[16] = tested on: Human immunodeficiency virus 2; test: Antiviral activity against HIV2 ROD infected in human MT4 cells assessed as protection from virus-induced cytopathogenicity after 5 days by MTT assay; assay type: functional, organism-based; conditions: Human immunodeficiency virus 2, ISOLATE ROD, MT4, 120 h; how it was run: as §3
Vero [17] = test: Cytotoxicity against Human coxsackievirus B4 infected african green monkey Vero cells by trypan blue exclusion method; assay type: cell-based; conditions: chlorocebus sabaeus, vero; how it was run: as §1
HEL [18] = test: Cytotoxicity against Herpes simplex virus 2 G infected HEL cells by trypan blue exclusion method; assay type: cell-based; conditions: human, hel; how it was run: as §1
[19] = Cytotoxicity against Feline herpesvirus infected cat CRFK cells by trypan blue exclusion method; assay type: cell-based, Felis catus; conditions: crfk; how it was run: as §1
Vero [20] = test: Cytotoxicity against Reovirus 1 infected african green monkey Vero cells by trypan blue exclusion method; assay type: cell-based; conditions: chlorocebus sabaeus, vero; how it was run: as §1
[21] = Cytotoxicity against HIV2 ROD infected human MT4 cells by MTT assay; assay type: cell-based; conditions: MT4 cells infected with HIV-2 ROD; how it was run: as §2
Influenza A virus [22] = test: Antiviral activity against Influenza A virus H3N2 infected in MDCK cells assessed as protection from virus-induced cytopathogenicity after 6 to 7 days by MTT assay; assay type: functional, organism-based
HeLa [23] = test: Cytotoxicity against Respiratory syncytial virus infected human HeLa cells by trypan blue exclusion method; assay type: cell-based; conditions: hela; how it was run: as §1
Influenza A virus [24] = test: Antiviral activity against Influenza A virus H1N1 infected in MDCK cells assessed as protection from virus-induced cytopathogenicity after 6 to 7 days by MTT assay; assay type: functional, organism-based
HeLa [25] = test: Cytotoxicity against Human coxsackievirus B4 infected human HeLa cells by trypan blue exclusion method; assay type: cell-based; conditions: hela; how it was run: as §1
HEL [26] = test: Cytotoxicity against VSV infected HEL cells by trypan blue exclusion method; assay type: cell-based; conditions: human, hel; how it was run: as §1
HEL [27] = test: Cytotoxicity against Herpes simplex virus 1 KOS infected HEL cells by trypan blue exclusion method; assay type: cell-based; conditions: human, hel; how it was run: as §1
Punta Toro virus = test: Antiviral activity against Punta Toro virus infected in african green monkey Vero cells assessed as protection from virus-induced cytopathogenicity by MTT assay; assay type: functional, organism-based
Coxsackievirus B4 [28] = test: Antiviral activity against Human coxsackievirus B4 infected in african green monkey Vero cells assessed as protection from virus-induced cytopathogenicity after 2 days by MTT assay; assay type: functional, organism-based; conditions: Enterovirus B, 48 h
HEL [29] = test: Cytotoxicity against acyclovir-sensitive Herpes simplex virus 1 KOS infected HEL cells by trypan blue exclusion method; assay type: cell-based; conditions: human; how it was run: as §1
[30] = tested on: Vesicular stomatitis virus; test: Antiviral activity against VSV infected in HEL cells assessed as protection from virus-induced cytopathogenicity after 1 to 2 days by MTT assay; assay type: functional, organism-based
Human alphaherpesvirus 2 = test: Antiviral activity against Herpes simplex virus 2 G infected in HEL cells assessed as protection from virus-induced cytopathogenicity after 2 to 3 days by MTT assay; assay type: functional, organism-based; conditions: Human alphaherpesvirus 2, strain G
Vero [31] = test: Cytotoxicity against Sindbis virus infected african green monkey Vero cells by trypan blue exclusion method; assay type: cell-based; conditions: chlorocebus sabaeus, vero; how it was run: as §1
Vero [32] = test: Cytotoxicity against Punta Toro virus infected african green monkey Vero cells by trypan blue exclusion method; assay type: cell-based; conditions: chlorocebus sabaeus, vero; how it was run: as §1
[33] = Selectivity index, ratio of CC50 for HIV2 ROD infected human MT4 cells to IC50 for […] ROD; assay type: functional
Felid alphaherpesvirus 1 = test: Antiviral activity against Feline herpesvirus infected in cat CRFK cells assessed as protection from virus-induced cytopathogenicity by MTT assay; assay type: functional, organism-based; conditions: Felid alphaherpesvirus 1, CRFK

In the case of COc1cc(/C=C/C(=O)CC(=O)/C=C/c2ccc(OCCOC(=O)CCC(NC(=O)c3ccc(NCc4cnc5nc(N)[nH]c(=O)c5n4)cc3)C(=O)O)c(OC)c2)ccc1O (stereo not given), the EC50 [1] is reported as over 119 nM, the EC50 (Human alphaherpesvirus 1 [2]) is reported as over 119 nM and the EC50 (Feline coronavirus) is reported as 78 nM. For the same compound, the CC50 (MDCK [3]) was over 119 nM, the CC50 (MDCK [4]) was over 119 nM and the CC50 (MDCK [5]) was over 119 nM. For the same compound, the CC50 (HeLa [6]) was over 119 nM, the EC50 (Sindbis virus) was over 119 nM and the EC50 [7] was over 119 nM. It also gave a CC50 [8] of over 63 nM, an EC50 (Human alphaherpesvirus 1 [9]) of over 119 nM and a CC50 (Vero [10]) of over 119 nM. For the same compound, the EC50 (Human respirovirus 3) was over 119 nM, the CC50 [11] was over 119 nM and the EC50 [12] was over 119 nM. The EC50 (Influenza B virus) was over 119 nM, the CC50 (HEL [13]) was over 119 nM and the IC50 [14] was 63 nM. For the same compound, the EC50 (Coxsackievirus B4 [15]) was over 119 nM, the IC50 [16] was 69 nM and the CC50 (Vero [17]) was over 119 nM. The CC50 (HEL [18]) was over 119 nM, the CC50 [19] was over 119 nM and the CC50 (Vero [20]) was over 119 nM. It also gave a CC50 [21] of over 69 nM, an EC50 (Influenza A virus [22]) of over 119 nM and a CC50 (HeLa [23]) of over 119 nM. For the same compound, the EC50 (Influenza A virus [24]) was over 119 nM, the CC50 (HeLa [25]) was over 119 nM and the CC50 (HEL [26]) was over 119 nM. For the same compound, the CC50 (HEL [27]) was over 119 nM, the EC50 (Punta Toro virus) was over 119 nM and the EC50 (Coxsackievirus B4 [28]) was over 119 nM. For the same compound, the CC50 (HEL [29]) was over 119 nM, the EC50 [30] was over 119 nM and the EC50 (Human alphaherpesvirus 2) was over 119 nM. For the same compound, the CC50 (Vero [31]) was over 119 nM, the CC50 (Vero [32]) was over 119 nM and the “Ratio CC50/IC50” value [33] was under 1. It also gave an EC50 (Felid alphaherpesvirus 1) of 105 nM.
